KCNQ1 inh: human KCNQ1 channel inhibition; P51787; CHO-K1 KCNQ1, FluxOR thallium flux fluorescence; hits give high values; B-score at 10 µM; hit rate 1.3% among 310,000; AID 2642;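 active = compounds whose thallium flux B-score, printed positive for inhibition, exceeds three library SD while starting fluorescence stays within three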;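 note: channel opened by potassium depolarization with thallium stimulus after 20 min compound exposure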
KCNQ1 act: potentiators or activators of human KCNQ1 potassium channel | CHO-K1 KCNQ1, thallium flux FluxOR fluorescence; hits give high values | hit rate 0.35% among 310,000 | AID 2648 | B-score at 10 µM;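 active = fluorescence ratio B-score, a plate-corrected score, at least three library SD, with initial intensity B-score within 5 SD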
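Material: CHO-K1 cells stably expressing KCNQ1. Medium: assay buffer for compound exposure, DMSO matched across wells. Reagent: K+/Tl+ depolarizing stimulus. Compound dosing: single-concentration screen. Times: 37 °C overnight plating, 90-min dark dye load, 20-min compound pretreatment. Technique: FluxOR Tl+ flux fluorescence.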
Kir21 inh: blocks the mouse Kir2.1 inward-rectifier potassium channel. P35561. HEK293-Kir2.1, FluxOR thallium flux fluorescence; hits give low values. B-score at 10 µM. hit rate 0.85% among 310,000. AID 1672;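 active = fluorescence ratio B-score at or below minus 3 SD of library scores, with starting-brightness B-score within 2 SD, cut at about -4.2 in these data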;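 note: channel flux triggered by added potassium and thallium sulfate stimulus; B-score of peak minus minimum fluorescence over baseline after thallium stimulus; more negative B-score means stronger Kir2.1 block with less thallium influx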
hERG protect: shields human hERG channel from block by proarrhythmic agents | Q12809 | CHO-hERG, FluxOR thallium flux, dofetilide IC70 present | activation (rescue from dofetilide block), less the hit threshold, % at 10 µM | hit rate 0.51% among 310,000;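 active = activation above the mean of controls blocked by dofetilide plus 5 SD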;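 note: thallium influx through hERG after potassium depolarization seen as dye fluorescence rise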
KCNK3 block: human KCNK3 channel inhibition, primary screen; O14649; CHO-KCNK3 thallium flux, FluxOR fluorescence; hits give low values; B-score at 10 µM; hit rate 0.84% among 340,000; AID 602410;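 active = B-score under library mean minus 4 SD, starting fluorescence ratio at most library mean plus 5 SD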;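 note: more negative B-score means stronger inhibition of thallium flux through KCNK3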
Target sequence (O14649 whole entry, looked up): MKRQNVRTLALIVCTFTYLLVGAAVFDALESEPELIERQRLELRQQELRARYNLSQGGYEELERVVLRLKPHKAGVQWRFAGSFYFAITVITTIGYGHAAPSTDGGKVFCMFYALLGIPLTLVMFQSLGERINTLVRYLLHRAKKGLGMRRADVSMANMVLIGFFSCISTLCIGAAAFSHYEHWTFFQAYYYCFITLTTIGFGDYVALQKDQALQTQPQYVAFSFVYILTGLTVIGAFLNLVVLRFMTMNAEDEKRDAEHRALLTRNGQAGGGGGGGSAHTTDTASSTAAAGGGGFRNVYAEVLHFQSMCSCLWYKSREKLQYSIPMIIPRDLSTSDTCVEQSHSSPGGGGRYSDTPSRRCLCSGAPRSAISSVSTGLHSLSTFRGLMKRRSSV
KCNK9 block: blocks the human KCNK9 two-pore domain potassium channel | Q9NPC2 | HEK293 KCNK9, FluxOR thallium flux fluorescence; hits give low values | B-score at 10 µM | hit rate 1.2% among 310,000 | AID 488922;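 active = ratio B-score over 3 SD below the library mean, with starting fluorescence within 5 SD of its mean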;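 note: negative B-score means less thallium flux so channel inhibition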
Target sequence (Q9NPC2 whole entry, looked up, the tested form may be a part): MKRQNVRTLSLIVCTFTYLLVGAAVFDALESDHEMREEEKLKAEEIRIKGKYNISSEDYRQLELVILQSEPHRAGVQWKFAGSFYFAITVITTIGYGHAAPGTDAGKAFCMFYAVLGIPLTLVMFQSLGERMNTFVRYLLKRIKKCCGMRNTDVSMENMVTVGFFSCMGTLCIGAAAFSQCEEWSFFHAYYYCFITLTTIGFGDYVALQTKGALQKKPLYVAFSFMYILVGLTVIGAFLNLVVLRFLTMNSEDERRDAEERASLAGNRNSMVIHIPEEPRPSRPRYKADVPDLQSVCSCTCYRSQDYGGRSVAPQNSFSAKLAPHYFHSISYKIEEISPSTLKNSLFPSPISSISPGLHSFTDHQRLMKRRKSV
KCNK3 inh conf: human KCNK3 channel inhibition, confirmation assay; hit rate 99% among 2,400; ratio percent of control, % at 10 µM; CHO-KCNK3 thallium flux, FluxOR fluorescence; 0% buffer, 100% carvedilol maximal block; shares compounds with KCNK3 block;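 active = ratio percent of control, averaged over triplicates, above buffer control mean plus 5 SD, cut at about 64% in these data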;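 note: ratio is the fluorescence rise from min to max over baseline after thallium stimulus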
KCNK3 noninduced: activity in cells without induced KCNK3 expression | shares compounds with KCNK3 block | non-induced KCNK3 parental cells, FluxOR thallium flux; hits give low values | thallium flux ratio (lower = more inhibition) at 10 µM | hit rate 40% among 2,400;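 active = thallium flux ratio, averaged over three wells, more than 5 SD below the buffer control mean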;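 note: host cells are CHO cells without KCNK3 induction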
Each line names hits and unclear results; the compound was inactive in the other large screens (follow-up assays come after a bar, where shown). This is a sample that favours compounds with a hit; in the whole collection about 3.8% have one here.

CN(C)CCCN(C(=O)c1ccc2c(c1)CCCC2)c1nc2ccc(F)cc2s1	none
Cc1ccc(N(C)S(=O)(=O)c2cc(-c3cnc(C4CC4)o3)ccc2C)cc1	KCNK3 block -11 | KCNK3 inh conf 145 | KCNK3 noninduced inactive
COc1cc(/C=N/NC(=O)c2ccc(F)cc2)ccc1OC(=O)c1ccco1	none
CCOC(=O)c1cc(C#N)c(SCC(=O)c2cc(C#N)c(SC)nc2C)[nH]c1=O	KCNK3 block -10.2 | KCNK3 inh conf 122.3 | KCNK3 noninduced 0.133
CC(=Nc1ccccc1)c1sc2ccccc2c1O	none
Cc1ccc(S(=O)(=O)N2CCc3c2cc([N+](=O)[O-])cc3[N+](=O)[O-])cc1	none
CCN1C(=O)/C(=C\c2ccco2)C(C(=O)OC)=C1C	none
CC(C)CC(=O)NC(=S)Nc1nc(-c2ccc(Cl)cc2)cs1	none
CC1CCC(NC(=O)CCCn2sc3ccccc3c2=O)CC1 (stereo not drawn)	none
C=CCn1c(SCC(=O)c2cccs2)nc2sc(CC)cc2c1=O	KCNK3 block -10.8 | KCNK3 inh conf 127.7 | KCNK3 noninduced inactive
CCOC(=O)c1ccc(N(C(=O)CNC(=O)c2ccco2)C(C(=O)NCC2CCCO2)c2ccc(OC)c(OC)c2)cc1 (stereo not drawn)	none
CCN(CC)c1ccc(NC(=O)COC(=O)/C=C/c2nc3ccccc3s2)cc1	none
O=C(c1ccc(C(F)(F)F)cc1)N1CCC(=O)N(C(COCc2ccccc2)Cc2ccccc2)CC1 (stereo not drawn)	none
O=C(Nc1cc(Cl)ccc1Cl)P(=O)(O)c1ccccc1	none (no result: KCNQ1 inh, KCNQ1 act, Kir21 inh, hERG protect, KCNK9 block)
O=C(COc1cccc(NC(=O)c2cccc([N+](=O)[O-])c2)c1)c1ccc(Br)cc1	KCNK3 block -11 | KCNK3 inh conf 96 | KCNK3 noninduced 0.15
COc1ccc(NC(=O)C2(c3ccccc3)CCCC2)cc1	none
COc1cccc(C(=O)COc2cccc(NC(=O)c3ccco3)c2)c1	KCNK3 block -10, KCNK9 block -7.3 | KCNK3 inh conf 120 | KCNK3 noninduced 0.14
COc1ccc(-c2csc(N(CC3CCCO3)C(=O)c3ccccc3)n2)cc1 (stereo not drawn)	KCNK3 block -8.9 | KCNK3 inh conf 89 | KCNK3 noninduced inactive
Cc1ccc2oc(-c3cccc(NC(=O)c4ccc(Br)o4)c3)nc2c1	KCNK3 block -10.8 | KCNK3 inh conf 105.3 | KCNK3 noninduced inactive
Cc1ccc(-c2nc(CS(=O)CC(=O)NCc3ccc4c(c3)OCO4)c(C)o2)cc1 (stereo not drawn)	none
CC(C)N(CCCNC(=O)Cn1c(=O)c2cccn2c2ccccc21)Cc1ccccc1	none
Cc1onc(-c2ccccc2)c1-c1csc(COc2ccccc2)n1	KCNK3 block -12, KCNK9 block -7.8 | KCNK3 inh conf 96 | KCNK3 noninduced 0.14
COCCn1c(=S)[nH]c2cc(C(=O)N(CCO)Cc3ccccc3)ccc2c1=O	none
CCCN1C(=O)c2cc(C(=O)NC3CCCCCC3)ccc2C1O (stereo not drawn)	KCNK3 block -17.5 | KCNK3 inh conf 82.0 | KCNK3 noninduced inactive
CCn1c(SCC(=O)N2CCC(C)CC2)nc2c(c1=O)SC(C)C2 (stereo not drawn)	none
COc1ccc(C2Nc3ccccc3C(=O)N2c2ccc(C)cc2)cc1Cn1cc([N+](=O)[O-])cn1 (stereo not drawn)	KCNK3 block -8.8 | KCNK3 inh conf 105 | KCNK3 noninduced inactive
Cc1ccc(CNC(=O)Cn2c(=O)oc3ccccc32)o1	KCNK3 block -12 | KCNK3 inh conf 77 | KCNK3 noninduced inactive
Cc1ccc(C(=O)CC2(O)C(=O)N(C)c3ccc(Br)cc32)c(C)c1 (stereo not drawn)	KCNK3 block -9.56 | KCNK3 inh conf 93.0 | KCNK3 noninduced inactive
Cc1sc2ncnc(N3CCC(C(=O)Oc4cccc(Cl)c4Cl)CC3)c2c1C	KCNK3 block -9.14, KCNK9 block -8.09 | KCNK3 inh conf 96.3 | KCNK3 noninduced inactive
C#CCOCCOCCOCCNc1nc(N2CCN(C(=O)[C@H](CC(N)=O)n3cc([C@@H](N)C(C)C)nn3)CC2)nc(N2CCN(C(=O)[C@H](CC(N)=O)n3cc([C@@H](N)C(C)C)nn3)CC2)n1	none (no result: KCNQ1 inh, KCNQ1 act, Kir21 inh, hERG protect, KCNK9 block)
CCOC(=O)c1ccc(NC2c3ccccc3C(=O)N2c2cccnc2)cc1 (stereo not drawn)	KCNK3 block -9.7 | KCNK3 inh conf 112 | KCNK3 noninduced inactive
Cc1[nH]c2ccccc2c1CCN(Cc1cccnc1)C(=S)Nc1ccc(F)cc1	KCNK3 block -10.1 | KCNK3 inh conf 91.7 | KCNK3 noninduced 0.146
Cc1nn(Cc2ccc(Cl)cc2)c(C)c1NC(=O)c1noc2c1CCc1ccccc1-2	KCNK3 block -8.75 | KCNK3 inh conf 117.0 | KCNK3 noninduced inactive
Cc1cc(C)c(S(=O)(=O)Nc2ccccc2)c(C)c1	none (no result: KCNQ1 inh, KCNQ1 act, Kir21 inh, hERG protect, KCNK9 block)
COc1ccc(/C=C/C(=O)OCc2cccc([N+](=O)[O-])c2)cc1	KCNK3 block -9.59 | KCNK3 inh conf 95.3 | KCNK3 noninduced 0.14
COc1ccc(C)cc1Cn1nnc2ccccc21	none
CC1CC1C(=O)OCC(=O)Nc1ccc(S(=O)(=O)N2CCOCC2)cc1 (stereo not drawn)	none (no result: KCNQ1 inh, KCNQ1 act, Kir21 inh, hERG protect, KCNK9 block)
Cc1ccccc1NC1c2ccccc2C(=O)N1Cc1ccco1 (stereo not drawn)	KCNK3 block -10 | KCNK3 inh conf 119 | KCNK3 noninduced 0.15
Cc1ccc(-c2cc(C(=O)N/N=C/c3c(C)nn(-c4ccccc4)c3C)n[nH]2)s1	KCNK3 block -9.14 | KCNK3 inh conf 129.7 | KCNK3 noninduced 0.134
COc1ccc(OC)c(NC(=O)c2ccc(OC3CSC3)cc2)c1	KCNK3 block -9.1 | KCNK3 inh conf 102 | KCNK3 noninduced inactive
O=C(C=Cc1ccccc1O)c1ccccc1O	none (no result: KCNQ1 inh, KCNQ1 act, Kir21 inh, hERG protect, KCNK9 block)
CCN1CCN(Cc2c(O)ccc3c2O/C(=C\c2ccccc2)C3=O)CC1	none
CN(C)CCn1c2c(c(SCC(=O)N3CCc4ccccc43)nc1=O)CCCC2	none
O=S(=O)(Nc1cccnc1Cl)c1ccc(-c2ccccc2)cc1	none
CCOc1ccccc1CN1C(=O)C2(OCCO2)c2ccccc21	KCNK3 block -9.67 | KCNK3 inh conf 108.3 | KCNK3 noninduced inactive
CCOc1c2ccc(C(=O)NCc3ccc(C(F)(F)F)cc3C(F)(F)F)cc2nn1C	none
CC1CC(C)(C)N(C(=O)CSc2ccc(-c3ccc(F)cc3)nn2)c2ccccc21 (stereo not drawn)	KCNQ1 inh 7, KCNK3 block -11.5 | KCNK3 inh conf 111.7 | KCNK3 noninduced 0.154
Clc1ccc(C2Nc3ccccc3-n3cccc32)cc1 (stereo not drawn)	KCNK3 block -12.7 | KCNK3 inh conf 114.0 | KCNK3 noninduced 0.156
Cc1ccc(NC(=O)C2CCN(S(=O)(=O)c3ccc(N4CCCC4=O)cc3)CC2)cc1Cl	none

Screening results (PubChem)
